Experimental data as given in ChEMBL document CHEMBL1148452, “Fluoroartemisinin: trifluoromethyl analogues of artemether and artesunate” (J Med Chem, 2004).
Values joined by “and” are separate entries in the source; they are usually repeats but may differ in a detail not shown here. Equal values may be shown once.

What was measured:
Mus musculus [1] = experiment: (§1) Percentage uM/kg); format: functional
In short: (§2)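 Female ICR (CD-1) mice (18–20 g) infected with P. berghei NK 173, following Peters' 4-day test. Dosing was intraperitoneal for 4 days, with four to five mice per group. Parasitemia was counted and inhibition calculated against infected untreated controls. Survey dose 35.5 μmol/kg. ED50/ED90 came from doses of 0.5–10 mg/kg, with parasitemia read on day 4.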

Mus musculus [2] = experiment: as §1; format: functional; in short: as §2; remark: listed apart in the source
Plasmodium falciparum = experiment: In vitro antimalarial activity against Plasmodium falciparum FCB1; format: functional, organism-based
In short: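 P. falciparum FCB1 (chloroquine-resistant) cultured continuously in human erythrocytes. Ring-synchronized cultures at 1% parasitemia and 1% final hematocrit were exposed to serial dilutions, with methanol or DMSO ≤0.1%. Cultures received [3H]-hypoxanthine and were incubated 48 h at 37 °C. Incorporated radioactivity was compared with drug-free controls, and IC50 was taken by nonlinear regression of log(dose)-response. Mean of three experiments.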

Mus musculus [3] = experiment: as §1; format: functional; in short: as §2; remark: listed apart in the source
[4] = Half-life at pH 1; format: ADME; conditions: buffer
Mus musculus [5] = experiment: as §1; format: functional; in short: as §2; remark: listed apart in the source
Mus musculus [6] = experiment: as §1; format: functional; set-up: concentration or dose not given beside the values; in short: as §2
Mus musculus [7] = experiment: as §1; format: functional; in short: as §2; remark: listed apart in the source
Mus musculus [8] = experiment: (§3) In vivo antimalarial activity against Plasmodium berghei NK173 infected mice (Mus musculus) administered intraperitoneal. at the end of 4 day; format: functional; conditions: ip, 96 h; in short: as §2
Mus musculus [9] = experiment: In vivo antimalarial activity against Plasmodium berghei NK 173 infected mice (Mus musculus) administered i.p. at the end of 4 day; format: functional; in short: as §2
[10] = Plasmatic Half-life after intravenous administration to rat; format: ADME, organism-based; conditions: plasma
Mus musculus [11] = experiment: In vivo antimalarial activity against Plasmodium berghei NK173 infected mice (Mus musculus) administered intraperitoneally. at the end of 4 day; format: functional; conditions: ip, 96 h
In short: (§4)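 Female ICR (CD-1) mice (18–20 g), 4–5 per group, infected with P. berghei NK 173 and dosed intraperitoneally for 4 days at 0.5 to 10 mg/kg (Peters protocol). Parasitemia was counted at day 4, and inhibition was calculated against infected untreated controls. ED50 and ED90 were derived from these counts.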

Mus musculus [12] = experiment: as §3; format: functional; in short: as §4
[13] = Mus musculus, ip, 96 h, read-out: ED90

Row | SMILES | Parasitemia (Mus musculus [1]) | Parasitemia (Mus musculus [2]) | IC50 (Plasmodium falciparum) | Parasitemia (Mus musculus [3]) | half-life [4] | Parasitemia (Mus musculus [5]) | Parasitemia (Mus musculus [6]) | Parasitemia (Mus musculus [7]) | ED50 (Mus musculus [8]) | ED90 (Mus musculus [9]) | ED90 (Mus musculus [9]; [13]) | half-life [10] | ED50 (Mus musculus [11]) | ED90 (Mus musculus [12]) | ED90 (Mus musculus [12]; [13])
1 | COc1ccc(N[C@@]2(C(F)(F)F)OC3O[C@]4(C)CCC5[C@H](C)CCC([C@H]2C)[C@@]35OO4)cc1 (some centres undefined) | 8.1% | 0% | 12.3 nM | 0.1% | 30 h | 0% | 0% |  |  |  |  |  |  |  | 
2 | C[C@@H]1CC[C@H]2[C@@H](C)[C@](OCC(O)CO)(C(F)(F)F)OC3O[C@]4(C)CC[C@@H]1[C@]32OO4 (some centres undefined) |  | 12.1% | 0.9 nM | 28.8% |  |  | 2.1% | 46.3% |  |  |  |  |  |  | 
3 | CO[C@@]1(C(F)(F)F)OC2O[C@]3(C)CCC4[C@H](C)CCC([C@H]1C)[C@@]24OO3 (some centres undefined) |  | 0% | 0.8 nM |  | 660 h | 0% | 0% | 0% | 1.25 mg/kg and 3.4 µmol/kg | 17.5 µM/kg | 6.4 mg/kg |  |  |  | 
4 | C[C@@H]1CC[C@H]2[C@@H](C)[C@](OCc3ccc(C(=O)[O-])cc3)(C(F)(F)F)OC3O[C@]4(C)CC[C@@H]1[C@]32OO4.[Na+] (some centres undefined) | 25.6% | 26.8% | 10.6 nM | 34.9% | 680 h |  | 25.9% |  |  |  |  |  |  |  | 
5 | C[C@@H]1CC[C@H]2[C@@H](C)[C@](O)(C(F)(F)F)O[C@@H]3O[C@]4(C)CC[C@@H]1[C@]32OO4 |  | 10.7% | 9.4 nM |  |  |  | 4% | 22.1% |  |  |  | 1.43 h |  |  | 
6 | CCO[C@@]1(C(F)(F)F)OC2O[C@]3(C)CCC4[C@H](C)CCC([C@H]1C)[C@@]24OO3 (some centres undefined) |  | 0% | 3.3 nM |  | 500 h | 3.8% | 0% | 0% |  |  |  |  |  |  | 
7 | C[C@@H]1CC[C@H]2[C@@H](C)[C@](OCC=O)(C(F)(F)F)OC3O[C@]4(C)CC[C@@H]1[C@]32OO4 (some centres undefined) | 46.8% | 7.8% | 21.4 nM | 26.8% |  | 29.6% | 0.2% |  |  |  |  |  |  |  | 
8 | C[C@@H]1CCC2[C@@H](C)[C@](OO)(C(F)(F)F)OC3O[C@]4(C)CCC1[C@]32OO4 (some centres undefined) | 36.8% | 28.3% | 13.2 nM | 41.7% |  |  | 5.5% |  |  |  |  |  |  |  | 
9 | COC1O[C@@H]2O[C@]3(C)CCC4[C@H](C)CCC([C@H]1C)[C@]42OO3 (some centres undefined) | 48.1% | 5.5% | 3.5 nM | 39.2% |  |  | 2.2% |  |  |  |  |  | 2.5 mg/kg and 8.4 µmol/kg | 28.5 µM/kg | 8.5 mg/kg
10 | C[C@@H]1CC[C@H]2[C@@H](C)[C@](OCC(=O)O)(C(F)(F)F)OC3O[C@]4(C)CC[C@@H]1[C@]32OO4 (some centres undefined) |  |  | 30.4 nM |  |  |  | 47.5% |  |  |  |  |  |  |  | 
11 | C[C@@H]1CCC2[C@@H](C)[C@@H](O)OC3O[C@]4(C)CCC1[C@]32OO4 (some centres undefined) |  |  |  |  |  |  |  |  |  |  |  | 0.438 h |  |  | 
12 | C[C@@H]1CCC2[C@@H](C)[C@](OCC(F)(F)F)(C(F)(F)F)OC3O[C@]4(C)CCC1[C@]32OO4 (some centres undefined) |  | 0% | 8.3 nM |  | 215 h |  | 0% |  |  |  |  |  |  |  | 
